Measurements of several laboratories.
Each line is one published result; the experiments were not run side by side.
Organism: Escherichia coli
Read-out: microbial growth

Compound	test	test system	setting	MIC
CO/N=C(\C(=O)N[C@@H]1C(=O)N2C(C(=O)O)=C(CSc3nc(=O)c(O)nn3C)CS[C@H]12)c1csc(N)n1	broth dilution			≤ 0.5 µg/mL
Cc1[nH]c(C(=O)Nc2ccc(C(=O)NCC(=O)O)cc2N2CC[C@H](NC(=O)OC(C)(C)C)C2)c(Cl)c1Cl	broth dilution	ATCC25922		> 32 µg/mL
O=C(C=Cc1ccc(O)c(O)c1)OCc1ccccc1	broth dilution	ATCC25922		8 µg/mL
CC(C)(O/N=C(\C(=O)N[C@@H]1C(=O)N2C(C(=O)[O-])=C(C[n+]3ccccc3)CS[C@H]12)c1csc(N)n1)C(=O)O	broth dilution			0.125 µg/mL
Cc1[nH]c(C(=O)Nc2ccc(C(=O)NCC(=O)O)cc2N2CC[C@H](N)C2)c(Cl)c1Cl.Cl	broth dilution	ATCC25922		> 32 µg/mL
C[C@@H](O)[C@H]1C(=O)N2C(C(=O)O)=C(S[C@@H]3CN[C@H](C(=O)N(C)C)C3)[C@H](C)[C@H]12	broth dilution	ATCC25922	20 h	< 0.5 µg/mL
Cc1nn(-c2ccccc2)c2c1C(c1ccco1)N(C(=O)c1ccncc1)N2 (stereo not drawn)		MTCC739	24 h	64 µg/mL
Cc1[nH]c(C(=O)Nc2ccc(C(=O)NCC(=O)O)cc2N2CCNCC2)c(Cl)c1Cl.Cl	broth dilution	ATCC25922		> 32 µg/mL
Nc1ccccc1OC(=O)C=Cc1ccc(O)c(O)c1	broth dilution	ATCC25922		8 µg/mL
Cc1nn(-c2ccccc2)c2c1C(c1cncs1)N(C(=O)c1ccncc1)N2 (stereo not drawn)		MTCC739	24 h	64 µg/mL
Cc1[nH]c(C(=O)Nc2ccc(C(=O)NCc3n[nH]c(=O)o3)cc2N2CCNCC2)c(Cl)c1Cl.Cl	broth dilution	ATCC25922		> 32 µg/mL
C[C@H]1[C@H](NC(=O)/C(=N\OC(C)(C)C(=O)O)c2csc(N)n2)C(=O)N1S(=O)(=O)O	broth dilution			≤ 0.06 µg/mL
Cc1[nH]c(C(=O)Nc2ccc(-c3n[nH]c(=O)o3)cc2N2CC[C@H](N)C2)c(Cl)c1Cl.Cl	broth dilution	ATCC25922		8 µg/mL
CCC(C)CCCC(=O)N[C@@H](CCN)C(=O)N[C@H](C(=O)N[C@@H](CCN)C(=O)N[C@H]1CCNC(=O)[C@H]([C@@H](C)O)NC(=O)[C@H](CCN)NC(=O)[C@H](CCN)NC(=O)[C@H](CC(C)C)NC(=O)[C@@H](CC(C)C)NC(=O)[C@H](CCN)NC1=O)[C@@H](C)O (stereo partly drawn)	broth dilution			0.25 µg/mL
CC(O)CSc1nnc(-c2ccccc2)n1-c1ccccc1 (stereo not drawn)				11000 µg/mL
C[C@@H](O)[C@H]1C(=O)N2C(C(=O)O)=C(S[C@@H]3CN[C@H](C(=O)Nc4cccc(C(=O)O)c4)C3)[C@H](C)[C@H]12	broth dilution			≤ 0.125 µg/mL
O=C(N[C@H](CO)[C@H](O)c1ccc([N+](=O)[O-])cc1)C(Cl)Cl			24 h	2.5 to 5 µM
CN(C)[C@@H]1C(O)=C(C(N)=O)C(=O)[C@@]2(O)C(O)=C3C(=O)c4c(O)cccc4[C@@](C)(O)[C@H]3C[C@@H]12	broth dilution	ATCC25922		16 µg/mL
Cc1nn(-c2ccccc2)c2c1C(c1ccc([N+](=O)[O-])cc1)N(C(=O)c1ccncc1)N2 (stereo not drawn)		MTCC739	24 h	32 µg/mL
CC(O)CSc1nnc(-c2cc3c(ccc4ccccc43)o2)n1-c1ccccc1 (stereo not drawn)				16000 µg/mL
CO/N=C(\C(=O)N[C@@H]1C(=O)N2C(C(=O)[O-])=C(C[N+]3(C)CCCC3)CS[C@H]12)c1csc(N)n1	broth dilution			≤ 0.06 µg/mL
Cl.N[C@H]1CCN(c2cc(C(=O)NCC(=O)O)ccc2NC(=O)c2cc(Br)c(Br)[nH]2)C1	broth dilution	ATCC25922		> 32 µg/mL
Cc1nn(-c2ccccc2)c2c1C(c1ccc(Cl)cc1)N(C(=O)c1ccncc1)N2 (stereo not drawn)		MTCC739	24 h	> 100 µg/mL
CC(C)(C)OC(=O)N[C@@H]1CCN(c2cc(C(=O)NCC(=O)O)ccc2NC(=O)c2cc(Br)c(Br)[nH]2)C1	broth dilution	ATCC25922		> 32 µg/mL
Cc1nn(-c2ccccc2)c2c1C(c1ccc(O)cc1)N(C(=O)c1ccncc1)N2 (stereo not drawn)		MTCC739	24 h	16 µg/mL
CC(C)(C)OC(=O)N1CCN(c2cc(C(=O)NCC(=O)O)ccc2NC(=O)c2cc(Br)c(Br)[nH]2)CC1	broth dilution	ATCC25922		> 32 µg/mL
CC(C)NCC(COc1cccc2ccccc12)OC(=O)C=Cc1ccc(O)c(O)c1 (stereo not drawn)	broth dilution	ATCC25922		64 µg/mL
O=C(O)c1cn(C2CC2)c2cc(N3CCNCC3)c(F)cc2c1=O		K12, MG1655		2 µM
O=C(C=Cc1ccc(O)c(O)c1)Oc1ccccc1	broth dilution	ATCC25922		8 µg/mL
Cc1ccc(-c2nnc(SCC(C)O)n2-c2ccccc2)cc1 (stereo not drawn)				12500 µg/mL
